# UBC13 polyUb: blocks human UBC13 polyubiquitin chain formation. TR-FRET. inhibition, % at 20 µM. P61088. AID 485273. actives 0.47% (n = 330,000); in the data active = inhibition above about 45%, passing the limit was not always enough
# Target sequence (P61088 whole entry, looked up): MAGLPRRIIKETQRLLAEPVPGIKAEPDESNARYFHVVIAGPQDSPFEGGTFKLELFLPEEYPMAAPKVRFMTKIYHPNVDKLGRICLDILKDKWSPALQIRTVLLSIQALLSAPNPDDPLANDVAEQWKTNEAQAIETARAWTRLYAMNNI
# PfM18AAP inh-1: blocks P. falciparum M18 aspartyl aminopeptidase; recombinant PfM18AAP, H-Glu-NHMec fluorogenic cleavage; inhibition, % at 7.35 µM; actives 1.2% (n = 290,000); AID 1822;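 active = inhibition above the campaign mean inhibition over all tested compounds plus 3 SD, cut at about 28% in these data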;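 note: 0% = plate median of test compound wells and 100% = 2 mM ZnCl2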
# Apaf-1 inh: human Apaf-1 inhibition; O14727; reconstituted apoptosome caspase-3 activity, DEVD-Rh110 fluorescence; inhibition, % at 20 µM; actives 0.71% (n = 330,000); active = inhibition of at least 40% at 20 µM;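 note: plate controls were DMSO wells for no effect and DEVD-CHO caspase inhibitor wells for full effect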
#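 Material: cell-free apoptosome with Apaf-1, procaspase-3 and caspase-9; Buffer or medium: Hepes pH 7.5 with detergent and BSA; Reagent: cytochrome c trigger plus (Z-DEVD)2-Rh110 caspase-3 substrate; Times: compound with Apaf-1, dATP, procaspase-3 30 min, then 50 min reaction, room temperature; Technique: Rh110 fluorescence intensity.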
# EBNA-1 inh: blocks EBNA-1 binding to DNA; EBNA-1 DNA binding, fluorescence polarization; inhibition, % at 14.8 µM; actives 0.34% (n = 300,000); in the data active = inhibition above about 28%
# ZTA counter: counter-screen for EBNA-1 inhibitors: inhibitors of Epstein-Barr virus ZTA. P03206. ZTA-DNA binding, fluorescence polarization. inhibition, % at 11 µM. actives 0.15% (n = 320,000). AID 2234; in the data active = inhibition above about 33%
# PfG6PD inh: PfG6PD (Plasmodium falciparum) enzyme inhibition. PfGluPho enzyme, NADPH resazurin-diaphorase fluorescence. inhibition, % at 20 µM. actives 0.78% (n = 350,000). AID 504690;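 active = inhibition reaching at least a set limit at 20 µM in the primary screen, cut at about 59% in these data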;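 note: 0% = DMSO wells with substrate and 100% = DMSO wells lacking glucose-6-phosphate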
# PfM18AAP inh-2: PfM18AAP inhibition, confirmation. shares compounds with PfM18AAP inh-1. recombinant PfM18AAP, H-Glu-NHMec fluorogenic cleavage. inhibition, % at 7.35 µM. actives 28% (n = 2,400). AID 2170;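 active = mean inhibition over replicate wells above the hit cutoff set for the earlier primary screen, cut at about 29% in these data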;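 note: 0% = median of test compound wells and 100% = 2 mM ZnCl2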
# CTSL1 confirm: counter-screen for PFM18AAP inhibitors: confirmation of human cathepsin L inhibitors. shares compounds with PfM18AAP inh-1. purified cathepsin L1, Z-Leu-Arg-MCA fluorescence. inhibition, % at 5.96 µM. 2,400 tested, under 10 active. AID 2178;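 active = average inhibition across replicates above the hit cutoff set in the earlier primary screen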;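 note: 0% = median of test compound wells and 100% = Z-Phe-Ala-diazomethylketone 1 µM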
# Target sequence (P07711 whole entry, looked up): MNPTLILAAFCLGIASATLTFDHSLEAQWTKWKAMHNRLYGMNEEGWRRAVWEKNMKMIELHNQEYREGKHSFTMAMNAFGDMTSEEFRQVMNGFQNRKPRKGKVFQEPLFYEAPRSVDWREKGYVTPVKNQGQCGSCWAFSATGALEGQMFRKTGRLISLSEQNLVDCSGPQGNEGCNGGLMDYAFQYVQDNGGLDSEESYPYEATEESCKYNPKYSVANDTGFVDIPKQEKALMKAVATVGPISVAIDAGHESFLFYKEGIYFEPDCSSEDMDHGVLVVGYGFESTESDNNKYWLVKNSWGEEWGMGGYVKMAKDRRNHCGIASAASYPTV
# * hit, by the source's call; . = no result given. A selection: hits, their analogues and other compounds. The true share with any hit is near 2.9%.
SMILES,UBC13 polyUb,PfM18AAP inh-1,Apaf-1 inh,EBNA-1 inh,ZTA counter,PfG6PD inh,PfM18AAP inh-2,CTSL1 confirm
CCCC(C(=O)NC1CCCC1)N(CC1CCCO1)C(=O)c1snc(C(N)=O)c1N (stereo unspecified),22.4,-9.0,6.4,-2.0,-7.7,4.0,.,.
CN(CC(=O)Nc1ccc(Cl)c(Cl)c1)CC(=O)N1CCCCCC1,.,.,.,.,.,-20.9,.,.
COc1cc(/C=N/Nc2ccc([N+](=O)[O-])cc2S(=O)(=O)N2CCOCC2)cc(OC)c1OC,-10.0,-1.9,-16.8,-5.2,7.6,0.6,.,.
COc1cccc(NC(=O)CN(C)C(C)C(=O)NC(C)c2ccc(Cl)cc2Cl)c1 (stereo unspecified),4.8,.,-3.4,.,.,19.4,.,.
CC(C)CCNC(=S)Nc1ccccn1,10.9,32.6*,4.9,-5.1,-0.6,29.1,5.8,2.4
O=C(c1ccccc1)c1c[nH]c(C(=O)NNc2cccc(Cl)n2)c1,-4.0,52.1*,1.4,-3.5,-0.3,2.3,31.2*,-0.6
Nc1nc(C23CC4CCC(CC(C4)C2)C3)cs1,11.3,-4.0,-2.6,-13.4,-3.3,4.2,.,.
O=C1CN(C(=O)CSc2nnc(C3CC3)n2-c2ccccc2)c2ccccc2N1,10.2,-5.7,-1.7,-0.2,9.7,-4.0,.,.
COC(=O)C1=C(C(=O)c2ccccc2)C(c2cccs2)n2nnnc2N1 (stereo unspecified),-10.5,55.3*,8.8,7.9,8.9,1.5,-29.1,-3.2
O=C(CSc1ncn[nH]1)OCN1C(=O)c2ccccc2C1=O,1.2,85.1*,-5.3,1.4,9.1,-7.5,88.2*,-12.7
O=C(Cn1nc(-c2ccccc2Cl)ccc1=O)Nc1ccc(Br)cc1,-13.3,1.1,15.1,-6.5,-0.7,-3.2,.,.
COc1cc(C(C[N+](=O)[O-])c2c(C)cc3ccccn23)ccc1O (stereo unspecified),-15.7,40.2*,9.8,-6.8,8.1,38.8,-13.4,0.4
C/C(CCc1ccco1)=N/NC(=O)CCC(=O)Nc1ccc(Br)cc1,1.9,6.1,-15.8,8.2,20.3,-1.5,.,.
CC(C(=O)c1ccccc1)n1cnc2ccccc2c1=O (stereo unspecified),1.4,11.8,4.2,6.2,-6.6,0.3,.,.
COC1CCCN(C(=O)c2ccc(OC3CCN(CCc4ccccc4)CC3)cc2)C1 (stereo unspecified),-3.8,-21.1,-10.0,-7.3,-7.1,-6.2,.,.
COC(=O)C1=C(C(=O)c2ccc(C)cc2)C(c2ccc(O)c(OC)c2)n2nnnc2N1 (stereo unspecified),-2.2,60.2*,-17.2,2.3,12.3,10.9,-26.0,-4.0
Cc1ccc(O)c(Nc2c3ccccc3nc3ccccc23)c1,-53.5,42.7*,2.2,9.8,-11.6,2.9,-48.4,4.7
Fc1cccc(NC(=S)NNc2ccccc2)c1,-1.2,38.0*,3.4,-7.0,-2.9,27.9,-14.1,-5.8
COc1cc(/C=C(\C#N)C(=O)NCC2CCCO2)ccc1OCC(=O)O (stereo unspecified),-1.5,3.0,-11.9,12.8,10.2,5.9,.,.
O=C(N/N=C/c1ccc(O)c(O)c1O)/C(=C/c1ccc([N+](=O)[O-])cc1)NC(=O)c1ccccc1,-12.9,54.0*,36.4,-3.5,-12.6,83.8*,33.9*,-2.2
Cc1ccccc1OCC(=O)Nc1ccc(N2CCOCC2)cc1N1CCOCC1,-0.9,.,3.5,.,-14.8,9.6,.,.
COc1cccc(CNc2ccc3[nH]c(=O)[nH]c3c2)c1OCc1ccccc1,-11.6,-43.7,7.8,.,.,28.9,.,.
O=[N+]([O-])c1ccc(N/N=C/c2cccc(O)c2O)c(S(=O)(=O)N2CCOCC2)c1,-24.4,41.8*,8.1,12.6,10.8,-12.0,38.2*,0.3
CC(C)c1ccc(NC(=O)CSc2n[nH]c(=O)n2C2CC2)cc1,-10.8,-7.7,11.9,5.5,2.4,0.5,.,.
COc1ccc(N2CCN(C(=O)CN(C)S(=O)(=O)c3cc(C)ccc3OC)CC2)cc1,6.4,-8.8,1.2,-14.4,7.9,1.2,.,.
SMILES,UBC13 polyUb,PfM18AAP inh-1,Apaf-1 inh,EBNA-1 inh,ZTA counter,PfG6PD inh,PfM18AAP inh-2,CTSL1 confirm
O=C(NNc1cccc(Cl)n1)c1ccc(Cl)cc1Cl,-8.7,22.6,-1.2,9.3,4.0,14.2,.,.
CC1(C)OC(c2ccccc2)=C/C(=C/C=N/NC(=O)c2ccncc2)O1,-62.3,-9.1,11.5,-6.5,-0.2,-5.7,.,.
COc1cccc2sc(NNC(=O)C3=COCCO3)nc12,-6.9,43.0*,8.7,-9.2,8.4,3.4,25.9,-0.9
Cc1cc(O)c(Oc2cc(C)cc(O)c2O)c(O)c1,2.2,49.6*,-6.9,-2.5,2.2,49.2,36.2*,-3.2
CCn1c(C)nc2cc(C(=O)NNC(=O)CN(C)S(=O)(=O)c3ccc(NC(C)=O)cc3)ccc21,5.8,.,-4.7,.,.,-6.9,.,.
O=C(CCCn1c(SCC(=O)c2ccc(O)c(O)c2)nc2ccccc2c1=O)NCC1CCCO1 (stereo unspecified),4.5,52.8*,-3.4,6.6,-0.4,-20.0,38.5*,3.4
Fc1cccc(NC(=S)NNc2c3ccccc3nc3ccccc23)c1,.,1.9,.,.,.,10.8,.,.
Cc1[nH]c2ccccc2c1/C=N/Nc1ccc([N+](=O)[O-])cc1,.,34.4*,.,-8.9,-3.6,35.3,-41.0,2.1
COc1ccc2c(c1)S/C(=C\C(=O)c1ccncc1)N2C,-10.1,38.6*,-0.6,2.8,10.5,56.8,27.2,5.8
CN1CCN(C(=S)c2ccc(N(C)C)cc2)CC1,-10.5,39.6*,1.5,4.5,2.2,47.5,9.6,1.0
O=C(Nc1ccc(Cl)cc1Cl)c1ccc(Br)o1,2.1,7.2,-1.8,-1.8,0.1,16.7,.,.
COC(=O)CCCC1=CC2=CC(=O)C(C)(OC(=O)C3CCCC3)C(=O)C2=CO1 (stereo unspecified),10.0,.,-5.6,7.3,-0.3,21.2,.,.
CC(C)c1nnc(NC(=O)CCC(=O)Nc2ccc(F)cc2)s1,2.8,9.6,1.9,10.1,-4.9,-21.3,.,.
CC1(C(=O)CSc2ncn[nH]2)CCC(=O)O1 (stereo unspecified),-3.5,58.3*,-23.4,3.5,-6.1,.,69.9*,-2.2
CC/C(Cc1ccccc1)=N\NC(=O)c1cc([N+](=O)[O-])cc([N+](=O)[O-])c1,-2.8,41.3*,-11.9,12.9,0.7,12.9,10.9,2.3
CC12CC(NC(=O)N1c1cccc(C(=O)Nc3ncn[nH]3)c1)c1ccccc1O2 (stereo unspecified),1.9,42.8*,-4.8,4.6,6.4,-0.4,50.4*,-6.8
Oc1c(C=C2N=c3ccccc3=N2)sc(=S)n1-c1ccc(F)cc1,-26.4,37.6*,2.9,-3.2,4.5,10.0,-16.9,1.6
CNC(=O)NC(=O)CSc1nnc(C(F)(F)F)n1C,-1.0,-4.0,3.5,-1.3,-9.6,2.9,.,.
COC(=O)c1cc(C(=O)Nn2cnnc2)cc([N+](=O)[O-])c1,-4.6,62.7*,-14.7,-0.8,1.5,-4.5,72.7*,1.4
COc1ccc(-c2csc(NC(=O)CSc3ncn[nH]3)n2)cc1OC,-1.0,66.2*,6.3,-8.9,1.9,7.1,48.7*,0.1

# Bioassay records from PubChem.
